Compound activity deposited in PubChem BioAssay by The Scripps Research Institute Molecular Screening Center.
HTRA1 inh – blocks human HTRA1 serine peptidase; recombinant HTRA1, FP-rhodamine activity-based probe, fluorescence polarization; Q92743; inhibition, % at 5.96 µM; 340,000 compounds, 0.5% hits; AID 504803; in the data active = inhibition above about 36%
Target sequence (Q92743 whole entry, looked up): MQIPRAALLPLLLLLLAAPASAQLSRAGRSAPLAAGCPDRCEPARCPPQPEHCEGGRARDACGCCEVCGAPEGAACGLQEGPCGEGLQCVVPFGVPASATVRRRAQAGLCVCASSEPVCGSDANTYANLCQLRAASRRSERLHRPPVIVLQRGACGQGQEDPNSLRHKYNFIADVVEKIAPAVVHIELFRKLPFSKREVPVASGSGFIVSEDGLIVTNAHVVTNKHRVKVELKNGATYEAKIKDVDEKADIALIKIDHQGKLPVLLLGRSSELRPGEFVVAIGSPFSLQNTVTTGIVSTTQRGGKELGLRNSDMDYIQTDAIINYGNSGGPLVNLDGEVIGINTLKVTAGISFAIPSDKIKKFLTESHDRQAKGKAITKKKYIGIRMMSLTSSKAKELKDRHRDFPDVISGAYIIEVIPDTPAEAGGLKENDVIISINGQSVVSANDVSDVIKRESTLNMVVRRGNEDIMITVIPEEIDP
SIAE inh – inhibitors of human sialic acid acetylesterase SIAE; Q9HAT2; SIAE FP-Rh probe binding, fluorescence polarization; inhibition, % at 9.66 µM; 370,000 compounds, 0.69% hits;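 active = inhibition above a cutoff: mean of compounds within the control limits plus 3 SD of those, cut at about 17% in these data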
RBBP9 inhibitor – blocks human serine hydrolase RBBP9; recombinant RBBP9, FP-Rh probe fluorescence polarization; inhibition, % at 7.94 µM; 220,000 compounds, 0.2% hits; AID 1515;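 active = inhibition above the campaign mean of all tested compounds plus 3 SD, cut at about 14% in these data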
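System: RBBP9 protein / Quantity: 2.5 µM RBBP9 dispensing solution, before mixing / Also added: Serine-hydrolase probe FP-Rh, 375 nM pre-mixing / Dosing: 7.94 µM single dose, 0.794% DMSO / Timing: enzyme-compound preincubation 30 min, then probe labeling 45 min, 25 °C / Signal: FP readout at 525/598 nm / Controls: DMSO-treated enzyme wells and wells lacking RBBP9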
mABHD4 FP – inhibits mouse alpha/beta hydrolase domain 4. Q8VD66. purified mABHD4, FP-Rh probe fluorescence polarization. inhibition, % at 8.92 µM. 370,000 compounds, 0.54% hits. AID 720543;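 active = inhibition exceeding the mean over every tested compound plus 3 SD, cut at about 30% in these data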
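Assay system: Wild-type mouse ABHD4 protein | Medium: HEPES pH 7.0 buffer, 150 mM NaCl, 0.01% Pluronic F-127 | Incubation: Enzyme–compound pre-incubation 45 min, then probe 60 min, both 25 °C | Technique: Fluorescence polarization with parallel and perpendicular emission, 525/598 nm | Evaluation: % inhibition of FP-Rh probe binding versus controls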
HTRA1 conf – HTRA1 (human) inhibition, confirmation; 1,600 compounds, 66% hits; inhibition, % at 5.96 µM; shares compounds with HTRA1 inh; recombinant HTRA1, FP-rhodamine activity-based probe, fluorescence polarization;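 active = mean inhibition over three repeats above a set limit taken from the earlier primary screen, cut at about 37% in these data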;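 note: inhibitors block probe binding so polarization drops and inhibition rises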
Numbers stand for hits; . = inactive; / = no result shown; + = active, no number. Most compounds without a hit are left out; they make up all but 1.4% or so of the library.

SMILES | HTRA1 inh | SIAE inh | RBBP9 inhibitor | mABHD4 FP | HTRA1 conf
COc1ccc(S(=O)(=O)Nc2ccccc2)cc1 | . | . | / | . | /
C=CCOC(=O)N[C@@H](c1cccc(OC)c1)[C@@H](C)/C=C/CC(=O)O | / | . | / | . | /
Cc1cc(C)c(S(=O)(=O)N(C)CC(=O)N2CCCC2)c(C)c1 | . | . | / | . | /
COc1ccc(C2=CC(=O)N(Nc3ccccc3)C2=O)cc1 | / | . | . | . | /
CCCCN(C(=O)CSCc1ccc(C)cc1)c1c(N)n(CCC)c(=O)[nH]c1=O | . | . | / | . | /
CCCCCC(=O)N1C[C@H](O)[C@@H](n2cc(COC(=O)c3ccccc3)nn2)C[C@@H]1c1ccc(Cl)cc1 | . | . | / | . | /
CC(=O)NC(C)c1cc(Cl)c2cccnc2c1O (configuration not stated) | 41 | . | / | . | 52
CC(=O)Nc1ccc(S(=O)(=O)N2CCCC(C(=O)O)C2)cc1 (configuration not stated) | . | . | . | . | /
Cc1cc2ccccn2c1C(=O)c1ccc(F)cc1 | . | . | / | . | /
Nc1ncnc(Oc2cccc3cccnc23)c1[N+](=O)[O-] | 40 | . | . | . | .
CN(C)c1ccc(Cc2cc3c(O)ccc(O)c3cc(Cc3ccc(N(C)C)cc3)c2=O)cc1 | 83.7 | 55.9 | / | 83.5 | 72.0
O=C(Oc1c(Cl)cc(Cl)c2cccnc12)c1cccs1 | 44.8 | . | . | . | .
CCOC(=O)[C@]12CCCCC/C=C\1N(Cc1ccc(OC)cc1)C(=O)[C@H]2CC(=O)NCCCCc1ccccc1 | / | . | / | . | /
COc1ccc(NC(=O)/C=C/c2ccccc2)cn1 | . | . | . | . | /
Cc1cc(C)c2nc(NNC(=O)c3ccc(S(=O)(=O)N4CCc5ccccc5C4)cc3)sc2c1 | 51.8 | . | . | . | 47.9
COc1cc(C(C(=O)NC(C)(C)C)N(C(=O)CNC(=O)c2cccs2)c2ccc(C(C)C)cc2)cc(OC)c1OC (configuration not stated) | 39 | . | . | . | 49
Cc1cc(C)c(C)c(S(=O)(=O)N2CCC(C(=O)NNC(=O)c3ccccc3O)CC2)c1C | 46 | . | / | . | 48
COc1ccc2nc3ccccc3nc2c1N | 48.5 | . | . | . | .
CN(C)c1ccc(NC(=O)CSCc2nc3c(nnn3Cc3ccc(F)cc3)c(=O)[nH]2)cc1 | 38 | / | . | / | .
COc1c(-c2ccc(O)c(O)c2)oc2cc(O)cc(O)c2c1=O | 37 | . | / | . | 48
COc1ccc(NS(=O)(=O)c2cccs2)cc1S(=O)(=O)N1CCOCC1 | . | . | / | . | /
CCCC[C@H](C(=O)N(C)c1cccc(OC)c1)[C@@H](O)c1ccc(Cl)cc1 | / | . | / | . | /
O=C1CCNc2cc3ccccc3cc21 | 41 | / | . | / | .
Cc1ccc(N2CC(O)(c3cccs3)[N+]3=C2CCCC3)cc1 (configuration not stated) | . | . | . | . | /
CCCn1c(CNc2ccccc2O)nc2ccccc21 | 44 | . | . | . | 59
SMILES | HTRA1 inh | SIAE inh | RBBP9 inhibitor | mABHD4 FP | HTRA1 conf
Cc1n[nH]c(=O)c2c(NC(=O)CSc3nc4ccccc4c(=O)n3CCCO)oc(C)c12 | 37.9 | . | / | . | .
Cc1ccc(C(NC(=O)C(C)C)c2cc([N+](=O)[O-])c3cccnc3c2O)cc1 (configuration not stated) | 37 | . | . | . | 65
COc1cccc(/C=C2/SC(=S)N(CC(=O)NNC(=O)c3ccccc3O)C2=O)c1 | 46.1 | . | / | . | .
Oc1c(C(Nc2nc3ccccc3s2)c2ccco2)ccc2cccnc12 (configuration not stated) | 36 | . | . | . | 40
O=C1C=C(c2ccc(CO)cc2)C[C@@H](c2ccc(F)cc2)C1 | . | . | / | . | /
CCN1CCN(S(=O)(=O)c2ccc(Cl)c(C(=O)Nc3ccccc3N3CCCC3)c2)CC1 | . | . | / | . | /
CCOC(=O)C(C)/C(C)=N/NC(=O)c1cc2ccccc2cc1O (configuration not stated) | 43 | . | . | . | .
CCOC(=O)C1=Nc2ccccc2C1=[N+]=[N-] | . | . | . | . | /
CCOC(=O)C1(C)CCN1C(=O)c1ccc(F)c(Cl)c1 (configuration not stated) | / | . | / | . | /
Cc1ccc(CN2C(=O)CCC2(C)c2nnnn2Cc2ccccc2)cc1 (configuration not stated) | / | . | / | . | /
C/C(=N\NC(=O)c1cc2ccccc2cc1O)c1ccc2c(c1)OCO2 | 42 | . | . | . | .
CCCCCCC=C1CCC(CN2CCCC2)C1=O (configuration not stated) | / | . | / | . | /
Cc1cc(N(CCO)CCO)ccc1C(c1ccc(N(CCO)CCO)cc1C)c1ccccc1Cl | 41.2 | . | . | . | .
CC(=O)C[C@@H]1OC2CCCCC2N1S(=O)(=O)c1ccc(C)cc1 (some centres not stated) | / | . | / | . | /
CCc1ccc(Nc2ccc(C(N)=O)cc2[N+](=O)[O-])cc1 | . | . | . | . | /
COC(=O)c1cc2c(c3c4cc(OC)ccc4n(S(=O)(=O)c4ccc(OC)cc4)c13)C(=O)N(Cc1ccco1)C2 | / | . | / | . | /
CCC(=O)NC(C)c1cc(Cl)c2cccnc2c1O (configuration not stated) | 48 | . | / | . | 82
COc1cc(/C=C(\C#N)C(=O)c2ccc(O)c(O)c2)cc(I)c1O | 41.0 | . | / | . | .
COc1ccc(C)cc1NC(=O)NNC(=O)c1cc2ccccc2cc1O | 42 | . | / | . | .
CCOc1ccc(C(Nc2cccnc2)c2cc(Cl)c3cccnc3c2O)cc1 (configuration not stated) | 43 | . | . | . | 42
O=C1C(=Cc2ccco2)CCCC1=Cc1ccco1 | . | . | / | . | /
O=C1C=CC(=O)N1c1ccc(Nc2ccccc2)cc1 | 52.6 | . | / | . | .
O=C(NCCc1ccc(O)c(O)c1)C1COc2ccccc2O1 (configuration not stated) | 40 | . | / | . | 61
COc1ccc(C(NC(C)=O)c2cc(Cl)c3cccnc3c2O)cc1OC (configuration not stated) | 42 | . | . | . | 56
O=C(NC(=S)NNC(=O)c1cc2ccccc2cc1O)c1ccco1 | 45.4 | . | . | . | .
COC(=O)c1cc2c(c3c4cc(C)ccc4n(S(=O)(=O)c4cccc(C)c4)c13)C(=O)N(Cc1ccc(N(C)C)cc1)C2 | / | . | / | . | /
COc1ccccc1Nc1ccc(N)cc1 | 67.9 | . | . | . | 55.5
Cc1cc(=O)[nH]c(SCC(=O)NCC2CCCO2)n1 (configuration not stated) | . | . | . | . | /
COc1ccccc1/C=N/N1CCN(c2ccc(Cl)cc2)CC1 | . | . | / | . | /
CC(C)SCc1cc(N2CCCC2)nc(-c2ccccc2)n1 | . | . | . | . | /
